Screens deposited in PubChem BioAssay by several laboratories.
MEX-5 binding – MEX-5 zinc finger RNA-binding disruptors – biochemical, C. elegans, fluorescence polarization, MLPCN library, primary screen; Zinc finger protein mex-5 (Caenorhabditis elegans), Q9XUB2; MEX-5/FITC-TCR2 RNA binding; active compounds read low; activity score (negative = inhibition of binding), % at 10 µM; actives 0.38% (n = 300,000); AID 1832, 2009;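 active = inhibition past about -25% in most replicates, and total fluorescence under double the plate's negative control median, limit read from the data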
Target sequence (Q9XUB2 whole entry, looked up): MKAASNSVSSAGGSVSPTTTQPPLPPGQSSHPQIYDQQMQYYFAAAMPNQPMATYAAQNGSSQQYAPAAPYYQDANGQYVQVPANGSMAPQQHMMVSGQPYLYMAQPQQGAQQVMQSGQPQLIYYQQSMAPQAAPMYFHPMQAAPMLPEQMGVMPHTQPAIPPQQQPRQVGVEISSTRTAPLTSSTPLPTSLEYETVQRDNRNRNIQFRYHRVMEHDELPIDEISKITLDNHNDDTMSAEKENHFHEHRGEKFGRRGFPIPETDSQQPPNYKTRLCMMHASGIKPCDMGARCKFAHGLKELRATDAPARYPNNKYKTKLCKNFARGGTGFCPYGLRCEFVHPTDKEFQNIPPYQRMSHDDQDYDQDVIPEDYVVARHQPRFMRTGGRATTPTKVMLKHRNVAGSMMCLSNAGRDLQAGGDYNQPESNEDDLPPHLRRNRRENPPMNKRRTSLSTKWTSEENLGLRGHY
EBV gp42 inh – Epstein-Barr virus gp42 inhibitors, primary screen, biochemical, uHTS, fluorescence polarization; Glycoprotein 42 (Epstein-Barr virus (strain AG876)), Q1HVG2; inhibition, % (tested at 21.74 µM); Fluorescence polarization binding assay, mP read-out; actives 0.42% (n = 220,000); in the data active = inhibition above about 50%
Target sequence (Q1HVG2 whole entry, looked up): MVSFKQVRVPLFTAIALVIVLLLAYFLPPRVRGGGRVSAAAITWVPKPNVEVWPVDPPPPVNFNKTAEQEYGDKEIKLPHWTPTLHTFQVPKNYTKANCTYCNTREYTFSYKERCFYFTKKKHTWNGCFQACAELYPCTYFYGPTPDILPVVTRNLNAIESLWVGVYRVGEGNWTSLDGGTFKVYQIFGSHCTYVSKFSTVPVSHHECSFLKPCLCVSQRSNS
VIM-2 inh – VIM-2 metallo-beta-lactamase inhibitors, primary screen, biochemical, epi-absorbance readout, Pseudomonas aeruginosa enzyme. purified VIM-2, nitrocefin hydrolysis, epi-absorbance fluorescence. inhibition, % at 5.6 µM. actives 0.89% (n = 290,000). AID 1527, 2009;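 active = inhibition above the mean of all tested compounds plus 3 SD, cutoff set per screening run, cut at about 7.5% in these data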;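 also: red hydrolysis product quenches plate fluorescence so inhibitors raise well fluorescence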
GLD-1 TGE inh – GLD-1/TGE RNA complex disruptors, primary screen, biochemical, fluorescence polarization. inhibition, % at 5.96 µM. actives 0.44% (n = 320,000). purified GLD-1 + fluorescein TGE RNA;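 active = percent inhibition above a per-plate cutoff, the plate mean of test compounds plus 3 SD, cut at about 30% in these data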
BCLXL inh – inhibitors of human Bcl-xL, primary screen, biochemical, fluorescence polarization, HTS. Bcl-2-like protein 1 (Homo sapiens), Q07817. GST-Bcl-xL / FITC-Bim BH3 peptide fluorescence polarization. inhibition, % at 10.9 µM. actives 0.7% (n = 320,000). AID 2129, 2009;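 active = inhibition above the mean of all tested compounds plus 3 SD, cutoff set per campaign, cut at about 30% in these data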;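 also: inhibitors lower millipolarization by displacing the labeled peptide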
IMP-1 inh-1 – IMP-1 metallo-beta-lactamase inhibitors, primary screen, biochemical, epi-absorbance readout, Pseudomonas aeruginosa enzyme; metallo-beta-lactamase IMP-1 (Pseudomonas aeruginosa); inhibition, % at 5.6 µM; AID 1556, 2009; purified IMP-1, nitrocefin hydrolysis, epi-absorbance fluorescence; actives 0.45% (n = 290,000);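 active = inhibition above the mean plus 3 SD of all compounds in the same screening run, cut at about 4.5% in these data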
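System: purified IMP-1; amount: IMP-1 0.2 nM before substrate addition; compound: single dose, 5.6 µM; times: 25 °C, 15 min preincubation, 25 min reaction; signal: Epi-absorbance via hydrolysed-nitrocefin quenching of white-plate fluorescence, 480/530 nm, EDTA stop; benchmarks: DMSO with and without IMP-1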
IMP-1 inh-2 – IMP-1 metallo-beta-lactamase inhibitors, confirmation, selectivity assay for selective VIM-2 inhibitor project, biochemical, epi-absorbance readout, triplicate; AID 1856, 2009; shares compounds with VIM-2 inh; 1,300 tested, under 10 active; inhibition, % at 5.6 µM; purified IMP-1, nitrocefin hydrolysis, epi-absorbance fluorescence; call rule not given here
VIM-2 FRET inh – VIM-2 inhibitors in FRET format, confirmation, artefact control for selective VIM-2 inhibitor project, biochemical, epi-absorbance artifact exclusion | purified VIM-2, CCF2 FRET substrate hydrolysis | AID 1857, 2009 | shares compounds with VIM-2 inh | actives 23% (n = 1,300) | inhibition, % at 5.6 µM;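 active = inhibition above the mean of all tested compounds plus 3 SD, cut at about 19% in these data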
TEM-1 counter – TEM-1 serine beta-lactamase inhibitors, counter-screen for VIM-2 inhibitor project, biochemical, epi-absorbance, HTS. inhibition, % at 5.6 µM. actives 3% (n = 1,300). Purified TEM-1, nitrocefin hydrolysis, epi-absorbance fluorescence. shares compounds with VIM-2 inh;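 active = inhibition above that campaign's mean inhibition plus 3 SD, cut at about 0.46% in these data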
VIM-2 inh conf – VIM-2 metallo-beta-lactamase inhibitors, confirmation, biochemical, epi-absorbance, hits shared with IMP-1 screen. shares compounds with VIM-2 inh. purified VIM-2, nitrocefin hydrolysis. inhibition, % at 5.6 µM. actives 96% (n = 1,300). AID 2187, 2009;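 active = inhibition of the VIM-2 beta-lactamase enzyme above about 11% from the earlier first-round screen, limit read from the data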
A number is an active result; n = inactive; x = no result given. Shown are actives, neighbours in structure and some others; about 2.2% of the full set was active somewhere.

SMILES | MEX-5 binding | EBV gp42 inh | VIM-2 inh | GLD-1 TGE inh | BCLXL inh | IMP-1 inh-1 | IMP-1 inh-2 | VIM-2 FRET inh | TEM-1 counter | VIM-2 inh conf
CN(C)S(=O)(=O)c1cccc(NC(=S)N/N=C/c2cc(Br)ccc2O)c1 | n | n | n | n | n | n | x | x | x | x
COc1ccc(NC(=S)N(CCCOC(C)C)C2CCN(C(C)=O)CC2)cc1Cl | n | x | n | n | n | n | x | x | x | x
COc1cc(/C=N/N2CCN(Cc3ccc(C)cc3)CC2)cc(OC)c1O | n | x | 21.7 | n | n | n | n | n | n | 31.8
O=C(Cn1[nH]c(=O)c2ccccc2c1=O)NC1CCN(Cc2ccccc2)CC1 | n | n | 20.4 | n | n | n | n | n | n | 36.5
COc1cccc(NS(=O)(=O)c2ccc3[nH]cc(C(=O)N(C)Cc4ccco4)c(=O)c3c2)c1 | n | n | n | n | n | n | x | x | x | x
O=c1c2cccc3c2c(nn1CN1CCOCC1)-c1ccccc1-3 | n | n | 26 | n | n | n | n | n | n | 33
CC(=O)Nc1ccc(NC(=O)c2ccco2)cc1 | n | n | n | n | n | n | x | x | x | x
CCN(CC)CCSc1nnc2c3cc(F)ccc3n(Cc3ccccc3)c2n1 | n | x | 23 | n | n | n | n | n | n | 37
CCC(=O)N(c1nnc(SCC(=O)Nc2ccccc2Cl)s1)C1CC1 | x | x | x | n | n | x | x | x | x | x
CC(=O)c1ccc(S(=O)(=O)N(C)CC(=O)NCC2CCCCC2)cc1 | n | x | n | n | n | n | x | x | x | x
c1ccc(CSc2nnc(-c3ccco3)n2Cc2ccco2)cc1 | n | n | n | n | n | n | x | x | x | x
COCCNc1cc(C)c(C#N)c2nc3ccccc3n12 | n | n | 26 | n | n | n | n | n | n | 39
CN(CCO)c1ccc(-c2n[nH]c(=O)c3ccccc23)cc1[N+](=O)[O-] | n | x | 16 | x | x | n | n | n | n | 27
CCCCCCn1cc(C(=O)O)c(=O)c2cc(F)c(N3CCN(C)CC3)cc21 | n | x | 16 | n | n | n | n | n | n | 19
CCNc1nc(NCC)nc(Oc2ccc(C(=O)OC)cc2)n1 | n | n | n | n | n | n | x | x | x | x
Nc1ccc(C(=O)O)c(O)c1 | n | n | n | n | n | n | x | x | x | x
CN(C)c1cccc(C(=O)OCc2cc(=O)oc3cc(O)ccc23)c1 | n | 52 | 32 | n | n | n | n | 34 | n | 27
CCCN(C(=O)CSc1ccccc1C(=O)O)C1CCS(=O)(=O)C1 (stereo not drawn) | x | x | x | n | x | x | x | x | x | x
Cc1c(CCO)c(=O)n2c([nH]c3ccccc32)c1C#N | n | x | 20.5 | n | n | n | n | n | n | 30.2
CCc1ccc(C(=O)NNC(=O)CN2C(=O)NC(CC)(c3ccccc3)C2=O)cc1 (stereo not drawn) | n | x | x | n | n | x | x | x | x | x
Cc1cc(=O)n2c3ccccc3n(CC(O)CN3CCN(Cc4ccccc4)CC3)c2c1C#N (stereo not drawn) | n | n | 14 | n | n | n | n | n | n | 33
CC(=O)Nc1cccc(Oc2nc(C(F)(F)F)nc3ccccc23)c1 | n | x | 14 | n | n | n | n | n | n | 26
CC(=O)OCCCNc1cc(Sc2ccc(C)cc2)c2nonc2c1[N+](=O)[O-] | n | n | n | n | n | n | x | x | x | x
CCSc1ccc2nnc(-c3cccs3)n2n1 | n | n | 17 | n | n | n | n | n | n | 28
CCOc1cc(N(CC)CC)ccc1/C=C(/C#N)c1nc2ccccc2[nH]1 | n | n | n | n | n | n | x | x | x | x
SMILES | MEX-5 binding | EBV gp42 inh | VIM-2 inh | GLD-1 TGE inh | BCLXL inh | IMP-1 inh-1 | IMP-1 inh-2 | VIM-2 FRET inh | TEM-1 counter | VIM-2 inh conf
CN(CCO)C(=O)c1ccc(-c2nn(C)c(=O)c3ccccc23)cc1 | n | n | n | n | n | n | x | x | x | x
CCOC(=O)C1CCCN(C(=O)c2ccc(-c3ccc([N+](=O)[O-])cc3)o2)C1 (stereo not drawn) | n | x | x | n | n | x | x | x | x | x
C=CCn1ccc2c([N+](=O)[O-])cccc2c1=O | n | n | n | n | n | n | x | x | x | x
CC(C)c1ccc(NC2CCCN(C(=O)c3ccc(N4CCOCC4)cc3)C2)cc1 (stereo not drawn) | n | x | n | n | n | n | x | x | x | x
Cc1nc(SCC(=O)N2CCCC2=O)nc(C)c1C | x | x | x | n | x | x | x | x | x | x
O=[N+]([O-])c1ccc2nc(-c3cccnc3)[nH]c2c1 | n | x | n | n | n | n | x | x | x | x
CCc1cc(=O)oc2cc(C)cc(OCC(=O)NC3CC3)c12 | n | x | n | n | n | n | x | x | x | x
Cn1c(C(=O)Nc2ccc3c(c2)OCCO3)cc2c(=O)n(C)c3ccccc3c21 | n | n | n | n | n | n | x | x | x | x
COC(=O)CCC(=O)OC1(C)C(=O)C2=CN(Cc3ccc4c(c3)OCO4)C(c3ccc(OC)cc3)=CC2=C(Br)C1=O (stereo not drawn) | n | x | x | n | n | x | x | x | x | x
O=C(C1CCN(c2ncnc3c2sc2cccc(F)c23)CC1)N1CCCC1 | n | n | 12.9 | n | n | n | n | n | n | 26.9
Cc1nnc2c(N3CCN(CCO)CC3)nc3ccccc3n12 | n | x | 13 | n | n | n | n | n | n | 14
CC(C)(C)C(=O)Nc1nnc(SCC(=O)NCc2cccs2)s1 | n | n | 56 | n | n | n | n | 79 | n | 61
Cc1ccnc(NC(=O)c2cnc(Cl)c(Cl)c2)c1 | n | x | n | n | n | n | x | x | x | x
COc1cc(NC(=O)C2=C(C)OCCS2)c(Cl)cc1C(=O)NCCN(C)C | n | x | 14 | n | n | n | n | n | n | 27
Cc1c(C)c2ccc(OCC(=O)NC3CCN(Cc4ccccc4)CC3)c(C)c2oc1=O | n | x | 21.2 | n | n | n | n | n | n | 31.0
